Test results as given in ChEMBL document CHEMBL2034841, “Synthesis and evaluation of (2-(4-methoxyphenyl)-4-quinolinyl)(2-piperidinyl)methanol (NSC23925) isomers to reverse multidrug resistance in cancer” (J Med Chem, 2012).
Blank lines part the entries; values can stand above or below the compound they belong to. Calls of active or inactive are those of the source. The calls are words filed in the database; no cut-off is given here.

Legend:
[1] = biological target: T1, ATP-dependent translocase ABCB1 (Homo sapiens, UniProt P08183); experiment: Inhibition of MDR1-mediated drug resistance in human multidrug-resistant SKOV3TR cells at 0.1 uM assessed as potentiation of paclitaxel potency by incubated for 6 days by MTT assay; format: cell-based; conditions: 144 h
Method in brief: (§1)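 SKOV-3_TR cells were seeded at 2000/well in RPMI 1640 complete medium with varying paclitaxel concentrations plus the test agent at a fixed 0.1, 0.5 or 1 μM for 6 days. Viability was read by MTT, and IC50 was taken from fitted dose–response curves in triplicate wells. Fold reversal = IC50 without agent ÷ IC50 with agent.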

[2] = biological target: T1, ATP-dependent translocase ABCB1; experiment: Inhibition of MDR1-mediated drug resistance in human multidrug-resistant SKOV3TR cells at 1 uM assessed as potentiation of paclitaxel potency by incubated for 6 days by MTT assay; format: cell-based; conditions: 144 h; method in brief: as §1
[3] = biological target: T1, ATP-dependent translocase ABCB1; experiment: Inhibition of MDR1-mediated drug resistance in human multidrug-resistant SKOV3TR cells at 0.5 uM assessed as potentiation of paclitaxel potency by incubated for 6 days by MTT assay; format: cell-based; conditions: 144 h; method in brief: as §1
[4] = biological target: Multidrug resistance-associated protein 1 (Homo sapiens, UniProt P33527); experiment: Inhibition of MRP1-mediated drug resistance in human multidrug-resistant H-69AR cells; format: cell-based
Method in brief: (§2)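 H-69AR (MRP1) or MCF-7/MX (BCRP) cells were plated in 96-well plates and treated with chemotherapy drugs plus the test agent as in the Pgp reversal assay: 2000 cells/well, 6 days, MTT read-out. IC50 values came from triplicate dose–response curves. Cells were grown in RPMI 1640 with 10% FBS at 37 °C, 5% CO2.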

[5] = biological target: T2, Broad substrate specificity ATP-binding cassette transporter ABCG2 (Homo sapiens, UniProt Q9UNQ0); experiment: Inhibition of BCRP-mediated drug resistance in human multidrug-resistant MCF7/MX cells; format: cell-based; method in brief: as §2
T2 sequence (Q9UNQ0 whole entry): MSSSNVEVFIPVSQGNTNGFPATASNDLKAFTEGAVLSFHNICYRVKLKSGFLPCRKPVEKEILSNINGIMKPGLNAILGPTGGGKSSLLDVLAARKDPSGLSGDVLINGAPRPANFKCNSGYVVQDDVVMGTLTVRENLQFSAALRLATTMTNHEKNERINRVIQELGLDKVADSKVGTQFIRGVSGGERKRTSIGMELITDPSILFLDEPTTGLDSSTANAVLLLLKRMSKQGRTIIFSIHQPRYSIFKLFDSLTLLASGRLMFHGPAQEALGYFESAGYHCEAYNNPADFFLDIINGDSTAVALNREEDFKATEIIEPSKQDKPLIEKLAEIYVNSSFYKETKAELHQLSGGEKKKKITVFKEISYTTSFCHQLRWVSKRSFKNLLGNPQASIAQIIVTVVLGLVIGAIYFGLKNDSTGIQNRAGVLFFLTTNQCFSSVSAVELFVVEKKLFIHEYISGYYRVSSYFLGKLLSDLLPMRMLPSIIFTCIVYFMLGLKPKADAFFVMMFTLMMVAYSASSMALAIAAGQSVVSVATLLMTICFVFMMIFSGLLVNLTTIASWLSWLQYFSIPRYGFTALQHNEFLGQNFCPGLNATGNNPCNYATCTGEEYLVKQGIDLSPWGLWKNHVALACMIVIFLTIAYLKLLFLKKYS

[6] = biological target: T1, ATP-dependent translocase ABCB1; experiment: Inhibition of MDR1 in human multidrug-resistant SW480TR cells assessed as increase in calcein AM accumulation by fluorescence microscopy; format: cell-based
Method in brief: (§3)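 Vybrant calcein AM efflux assay. Resistant cells (5000/well) were cultured for 24 h, then treated in triplicate with a range of test-agent concentrations for 1 h, followed by calcein AM for 30 min. Intracellular calcein fluorescence was imaged by fluorescence microscopy, and accumulation was compared across doses.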

[7] = biological target: T1, ATP-dependent translocase ABCB1; experiment: Inhibition of MDR1 in human multidrug-resistant MCF7adr cells assessed drug level causing maximal reversal of calcein AM accumulation deficit by fluorescence microscopy; method in brief: as §3
[8] = biological target: T1, ATP-dependent translocase ABCB1; experiment: Inhibition of MDR1 in human multidrug-resistant SW480TR cells assessed drug level causing maximal reversal of calcein AM accumulation deficit by fluorescence microscopy; format: cell-based; method in brief: as §3
[9] = tested on: Mus musculus; experiment: Toxicity in human multidrug-resistant […] cells xenografted in Crl:SHO-Prkdc'SCIDHr'hr nude mouse assessed as mortality incidence at 50 mg/kg, ip dosed twice weekly for two weeks starting two weeks post tumor cells implantation; format: organism-based; parameters: dose 50 mg/kg, route intraperitoneal; conditions: in vivo
Method in brief: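 […] cells injected subcutaneously with matrigel on day one. Dosing began two weeks later: ip injection twice a week for two weeks, given alone (50 mg/kg) or with paclitaxel (20 mg/kg); saline-injected controls. Mice checked daily for health and tumor growth. Toxicity judged from animal weight and mortality.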

[10] = biological target: T1, ATP-dependent translocase ABCB1; experiment: Inhibition of MDR1 in human multidrug-resistant SW480TR cells assessed as potentiation of doxorubicin-induced cell death at 1 uM incubated for 72 hrs by MTT assay; format: cell-based
[11] = biological target: T1, ATP-dependent translocase ABCB1; experiment: Inhibition of MDR1 in human multidrug-resistant SW480TR cells assessed drug level causing half maximal reversal of calcein AM accumulation deficit by fluorescence microscopy; format: cell-based; conditions: read-out: INH; method in brief: as §3
[12] = biological target: T1, ATP-dependent translocase ABCB1; experiment: Inhibition of MDR1 in human multidrug-resistant MCF7adr cells assessed as increase in calcein AM accumulation by fluorescence microscopy; method in brief: as §3
[13] = biological target: T1, ATP-dependent translocase ABCB1; experiment: Inhibition of MDR1 in human multidrug-resistant MCF7adr cells assessed as potentiation of doxorubicin-induced apoptosis at 1 uM incubated for 72 hrs by M30-apoptosense ELISA assay
Method in brief: (§4)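 MCF-7adr or SW480_TR cells were seeded at 8000/well for 24 h, then treated for 72 h with 0.5 μM doxorubicin, 1 μM test agent, or both. Cells were lysed with 10% NP-40, and apoptosis was quantified by M30-Apoptosense ELISA following kit instructions.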

[14] = biological target: T1, ATP-dependent translocase ABCB1; experiment: Inhibition of MDR1 in human multidrug-resistant SW480TR cells assessed as potentiation of doxorubicin-induced apoptosis at 1 uM incubated for 72 hrs by M30-apoptosense ELISA assay; format: cell-based; method in brief: as §4
[15] = tested on: Mus musculus; experiment: Toxicity in human multidrug-resistant SKOV-3TR cells xenografted in Crl:SHO-Prkdc'SCIDHr'hr nude mouse assessed as effect on body weight at 50 mg/kg, ip dosed twice weekly for two weeks starting two weeks post tumor cells implantation; conditions: in vivo
[16] = tested on: SKOV-3TR (Homo sapiens); experiment: Potentiation of 20 mg/kg, ip paclitaxel antitumor potency in human multidrug-resistant SKOV-3TR cells xenografted in Crl:SHO-Prkdc'SCIDHr'hr nude mouse assessed as increase in tumor growth inhibition at 50 mg/kg, ip dosed twice weekly for two weeks starting two weeks post tumor cells implantation
[17] = tested on: SKOV-3TR (Homo sapiens); experiment: Antitumor activity against human multidrug-resistant SKOV-3TR cells xenografted in Crl:SHO-Prkdc'SCIDHr'hr nude mouse assessed as tumor growth inhibition at 50 mg/kg, ip dosed twice weekly for two weeks starting two weeks post tumor cells implantation
[18] = biological target: T1, ATP-dependent translocase ABCB1; experiment: Inhibition of MDR1 in human multidrug-resistant MCF7adr cells assessed drug level causing half maximal reversal of calcein AM accumulation deficit by fluorescence microscopy; conditions: read-out: INH; method in brief: as §3
[19] = biological target: T1, ATP-dependent translocase ABCB1; experiment: Inhibition of MDR1 in human multidrug-resistant MCF7adr cells assessed as potentiation of doxorubicin-induced cell death at 1 uM incubated for 72 hrs by MTT assay
[20] = tested on: SKOV-3TR (Homo sapiens); experiment: Antitumor activity against human multidrug-resistant SKOV-3TR cells xenografted in Crl:SHO-Prkdc'SCIDHr'hr nude mouse assessed as tumor growth inhibition at 20 mg/kg, ip dosed twice weekly for two weeks starting two weeks post tumor cells implantation

T1 sequence (P08183 whole entry): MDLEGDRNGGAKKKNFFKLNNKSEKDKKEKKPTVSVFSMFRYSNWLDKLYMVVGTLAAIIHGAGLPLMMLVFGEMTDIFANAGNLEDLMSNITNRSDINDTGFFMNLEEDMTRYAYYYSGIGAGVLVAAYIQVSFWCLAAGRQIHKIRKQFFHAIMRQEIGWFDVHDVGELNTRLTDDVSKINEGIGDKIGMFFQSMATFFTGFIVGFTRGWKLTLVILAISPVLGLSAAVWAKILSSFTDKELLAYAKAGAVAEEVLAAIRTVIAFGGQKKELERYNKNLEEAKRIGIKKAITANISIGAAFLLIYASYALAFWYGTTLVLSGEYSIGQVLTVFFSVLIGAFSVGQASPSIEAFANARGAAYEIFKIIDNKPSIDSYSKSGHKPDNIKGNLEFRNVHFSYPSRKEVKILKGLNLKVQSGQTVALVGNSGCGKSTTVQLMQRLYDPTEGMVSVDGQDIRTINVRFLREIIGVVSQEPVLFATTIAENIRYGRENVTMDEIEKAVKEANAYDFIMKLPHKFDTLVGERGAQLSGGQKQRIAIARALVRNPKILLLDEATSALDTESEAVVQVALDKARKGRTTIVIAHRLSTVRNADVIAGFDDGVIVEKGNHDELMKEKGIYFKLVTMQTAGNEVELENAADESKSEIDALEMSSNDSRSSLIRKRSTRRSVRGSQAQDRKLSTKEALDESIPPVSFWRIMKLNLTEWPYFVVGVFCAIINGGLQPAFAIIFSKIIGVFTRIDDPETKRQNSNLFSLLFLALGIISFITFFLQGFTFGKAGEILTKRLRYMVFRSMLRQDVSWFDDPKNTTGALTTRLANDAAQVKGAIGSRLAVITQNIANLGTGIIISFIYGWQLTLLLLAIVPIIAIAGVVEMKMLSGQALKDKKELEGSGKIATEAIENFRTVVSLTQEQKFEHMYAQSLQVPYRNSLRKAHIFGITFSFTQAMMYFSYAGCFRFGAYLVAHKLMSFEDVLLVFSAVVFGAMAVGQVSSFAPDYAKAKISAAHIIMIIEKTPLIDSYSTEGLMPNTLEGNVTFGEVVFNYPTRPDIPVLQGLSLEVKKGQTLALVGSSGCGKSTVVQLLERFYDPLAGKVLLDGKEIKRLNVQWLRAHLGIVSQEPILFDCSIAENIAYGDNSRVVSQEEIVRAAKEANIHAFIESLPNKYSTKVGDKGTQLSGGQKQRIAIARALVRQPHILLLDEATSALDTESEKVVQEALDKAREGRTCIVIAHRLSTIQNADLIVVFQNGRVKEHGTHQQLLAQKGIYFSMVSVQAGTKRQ
Chain of Multidrug resistance-associated protein 1 (P33527 whole entry): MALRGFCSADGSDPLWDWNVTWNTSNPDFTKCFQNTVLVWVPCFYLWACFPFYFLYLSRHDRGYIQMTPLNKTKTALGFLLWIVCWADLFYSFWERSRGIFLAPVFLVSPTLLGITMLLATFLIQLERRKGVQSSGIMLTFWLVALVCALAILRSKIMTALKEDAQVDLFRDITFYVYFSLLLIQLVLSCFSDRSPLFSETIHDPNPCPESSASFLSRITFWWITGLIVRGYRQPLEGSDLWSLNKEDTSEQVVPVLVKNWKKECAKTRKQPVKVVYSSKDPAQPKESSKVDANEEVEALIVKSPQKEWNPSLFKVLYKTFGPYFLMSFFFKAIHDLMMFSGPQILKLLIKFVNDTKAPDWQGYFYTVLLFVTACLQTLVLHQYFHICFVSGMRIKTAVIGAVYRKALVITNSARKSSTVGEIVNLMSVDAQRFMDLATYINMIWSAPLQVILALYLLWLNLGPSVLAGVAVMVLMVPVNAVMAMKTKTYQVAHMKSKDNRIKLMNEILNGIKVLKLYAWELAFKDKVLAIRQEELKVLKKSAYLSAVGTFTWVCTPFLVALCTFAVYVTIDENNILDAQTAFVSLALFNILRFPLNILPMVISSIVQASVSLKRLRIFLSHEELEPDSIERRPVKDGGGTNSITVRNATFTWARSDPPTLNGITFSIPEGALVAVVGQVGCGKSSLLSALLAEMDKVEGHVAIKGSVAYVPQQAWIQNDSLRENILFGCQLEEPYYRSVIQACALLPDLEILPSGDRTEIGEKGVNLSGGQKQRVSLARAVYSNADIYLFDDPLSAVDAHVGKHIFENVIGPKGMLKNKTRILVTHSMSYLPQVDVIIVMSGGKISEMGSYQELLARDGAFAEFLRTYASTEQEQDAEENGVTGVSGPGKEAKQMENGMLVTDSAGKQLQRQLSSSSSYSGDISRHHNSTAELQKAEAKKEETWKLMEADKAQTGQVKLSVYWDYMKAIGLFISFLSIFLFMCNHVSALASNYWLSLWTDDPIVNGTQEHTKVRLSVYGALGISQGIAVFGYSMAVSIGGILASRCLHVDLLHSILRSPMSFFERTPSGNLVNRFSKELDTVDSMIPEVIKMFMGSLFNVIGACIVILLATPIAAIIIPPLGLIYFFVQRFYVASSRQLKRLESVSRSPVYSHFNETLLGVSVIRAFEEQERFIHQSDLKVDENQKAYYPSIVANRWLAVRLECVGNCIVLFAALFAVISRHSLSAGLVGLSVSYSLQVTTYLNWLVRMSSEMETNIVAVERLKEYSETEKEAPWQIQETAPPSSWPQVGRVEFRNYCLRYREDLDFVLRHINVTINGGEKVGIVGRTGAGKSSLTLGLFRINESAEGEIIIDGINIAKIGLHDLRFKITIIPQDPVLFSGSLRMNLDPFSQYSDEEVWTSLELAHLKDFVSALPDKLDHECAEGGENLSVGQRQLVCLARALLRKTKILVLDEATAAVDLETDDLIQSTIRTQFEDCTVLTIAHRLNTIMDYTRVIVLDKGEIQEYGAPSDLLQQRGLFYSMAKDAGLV

inhibition (INH) [1]: Active | inhibition (INH) [2]: Active | inhibition (INH) [3]: Active
Compound: COc1ccc(-c2cc([C@@H](O)[C@H]3CCCCN3)c3ccccc3n2)cc1.Cl

inhibition (INH) [1]: Not Active | inhibition (INH) [2]: Not Active | inhibition (INH) [3]: Not Active
Compound: COc1ccc(-c2cc([C@@H](O)[C@@H]3CCCCN3)c3ccccc3n2)cc1.Cl

Compound: COc1ccc(-c2cc([C@H](O)[C@H]3CCCCN3)c3ccccc3n2)cc1
inhibition (INH) [4]: Not Active | inhibition (INH) [5]: Not Active | inhibition (INH) [6]: Dose-dependent effect | INH [7]: 500 nM | INH [8]: 500 nM | Activity [9]: Non-toxic | inhibition (INH) [10]: Active | IC50 [11]: 100 nM | inhibition (INH) [1]: Active | inhibition (INH) [12]: Dose-dependent effect | inhibition (INH) [13]: Active | inhibition (INH) [14]: Active | Activity [15]: Non-toxic | inhibition (INH) [2]: Active | Activity [16]: Active | growth inhibition (GI) [17]: inactive | IC50 [18]: 100 nM | inhibition (INH) [3]: Active | inhibition (INH) [19]: Active

Compound: CC(=O)O[C@H]1C(=O)[C@@]2(C)[C@H]([C@H](OC(=O)c3ccccc3)[C@]3(O)C[C@H](OC(=O)[C@H](O)[C@@H](NC(=O)c4ccccc4)c4ccccc4)C(C)=C1C3(C)C)[C@]1(OC(C)=O)CO[C@@H]1C[C@@H]2O
growth inhibition (GI) [20]: inactive

inhibition (INH) [1]: Active | inhibition (INH) [2]: Active | inhibition (INH) [3]: Active
Compound: COc1ccc(-c2cc([C@H](O)[C@@H]3CCCCN3)c3ccccc3n2)cc1.Cl
